Experimental data published in ChEMBL document CHEMBL1123822, “Lysosomotropic agents. 7. Broad-spectrum antifungal activity of lysosomotropic detergents” (1987).
Converted amounts (≈) assume the structure as drawn.

What was measured:
Assay type in all cases: functional
[1] = tested on: Meyerozyma guilliermondii; experiment: The compound was tested for antifungal activity against Candida guilliermondii MY1019 using agar dilution assay
Procedure, shortened: (§1)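 Standardized agar dilution in Kimmig agar with 5% glycerol. Lysosomotropic detergents solubilized in 10% Me₂SO. Twofold serial dilutions in sterile distilled water gave final agar concentrations of 128 to 0.06 μg/mL. Stated error ±1 dilution stage.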

[2] = tested on: Candida tropicalis; experiment: The compound was tested for antifungal activity against Candida tropicalis MY1011 using agar dilution assay
Procedure, shortened: (§2)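 Standardized agar dilution on Kimmig agar with 5% glycerol. Detergents solubilized in 10% Me2SO; desoxycholate-stabilized amphotericin B diluted and titrated in sterile distilled water. Twofold dilutions in sterile distilled water gave final agar concentrations of 128 to 0.06 μg/mL. Error limit ±1 dilution stage.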

[3] = tested on: Candida albicans; experiment: The compound was tested for antifungal activity against Candida stellatoidea MY1017 using agar dilution assay; procedure, shortened: as §2
[4] = tested on: Saccharomyces cerevisiae; experiment: The compound was evaluated for mean zone diameter (inhibition) against yeast at the concentration of 250 ug/mL
Procedure, shortened: (§3)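 Filter-paper disk diffusion (6.2 mm disks) with drug in methanol at the stated level, 25 μL per disk. Disks were air-dried at room temperature, laid on seeded agar, rewet with 25 μL 10% aqueous Me₂SO and incubated overnight. Media were unbuffered, pH ca. 4.5–5.6. The panel was 21 yeasts and 21 filamentous fungi. Zones of 0 mm were excluded from means.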

[5] = tested on: Penicillium italicum; experiment: The compound was tested for antifungal activity against Penicillium italicum MF2819 using agar dilution assay; procedure, shortened: as §2
[6] = tested on: Candida albicans; experiment: The compound was tested for antifungal activity against Candida albicans MY1013 using agar dilution assay; procedure, shortened: as §1
[7] = tested on: Candida parapsilosis; experiment: The compound was tested for antifungal activity against Candida parapsilosis MY1009 using agar dilution assay; details: Lodderomyces parapsilosis; procedure, shortened: as §1
[8] = tested on: Saccharomyces cerevisiae; experiment: The compound was tested for antifungal activity against Saccharomyces cerevisiae MY1027 using agar dilution assay; procedure, shortened: as §2
[9] = tested on: Fungi; experiment: (§4) The compound was evaluated for mean zone diameter (inhibition) against yeast at the concentration of 1000 ug/mL
Procedure, shortened: (§5)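 Disk diffusion: drug in methanol spotted on 6.2 mm paper disks (25 μL/disk), dried at room temperature, laid on seeded agar, rewet with 25 μL 10% aqueous Me₂SO; zones read after overnight incubation. Unbuffered acidic media (pH ca. 4.5–5.6). Panel of 21 yeasts and 21 filamentous fungi; zones of 0 mm excluded from means.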

[10] = tested on: Aspergillus fumigatus; experiment: The compound was tested for antifungal activity against Aspergillus fumigatus MF4839 using agar dilution assay; procedure, shortened: as §1
[11] = tested on: Nakaseomyces glabratus; experiment: The compound was tested for antifungal activity against Torulopsis glabrata MY1059 using agar dilution assay; procedure, shortened: as §2
[12] = tested on: Saccharomyces cerevisiae; experiment: The compound was evaluated for mean zone diameter (inhibition) against yeast at the concentration of 125 ug/mL; procedure, shortened: as §3
[13] = tested on: Candida tropicalis; experiment: The compound was tested for antifungal activity against Candida tropicalis MY1012 using agar dilution assay; procedure, shortened: as §2
[14] = tested on: Candida albicans; experiment: The compound was tested for antifungal activity against Candida albicans MY1058 using agar dilution assay; procedure, shortened: as §1
[15] = tested on: Candida albicans; experiment: The compound was tested for antifungal activity against Candida albicans MY1055 using agar dilution assay; procedure, shortened: as §1
[16] = tested on: Cryptococcus neoformans; experiment: The compound was tested for antifungal activity against Cryptococcus neoformans MY1051 using agar dilution assay; procedure, shortened: as §2
[17] = tested on: Aspergillus flavus; experiment: The compound was tested for antifungal activity against Aspergillus flavus MF0383 using agar dilution assay; procedure, shortened: as §1
[18] = tested on: Candida albicans; experiment: The compound was tested for antifungal activity against Candida albicans MY0992 using agar dilution assay; procedure, shortened: as §1
[19] = tested on: Candida parapsilosis; experiment: The compound was tested for antifungal activity against Candida parapsilosis MY1010 using agar dilution assay; details: Lodderomyces parapsilosis; procedure, shortened: as §1
[20] = tested on: Diutina rugosa; experiment: The compound was tested for antifungal activity against Candida rugosa MY1022 using agar dilution assay; procedure, shortened: as §1
[21] = tested on: Candida albicans; experiment: The compound was tested for antifungal activity against Candida albicans My1029 using agar dilution assay; procedure, shortened: as §1
[22] = tested on: Cryptococcus neoformans; experiment: The compound was tested for antifungal activity against Cryptococcus neoformans MY1146 using agar dilution assay; procedure, shortened: as §2
[23] = tested on: Kluyveromyces marxianus; experiment: The compound was tested for antifungal activity against Candida pseudotropicalis MY1040 using agar dilution assay; procedure, shortened: as §1
[24] = tested on: Pichia kudriavzevii; experiment: The compound was tested for antifungal activity against Candida krusei MY1020 using agar dilution assay; procedure, shortened: as §1
[25] = tested on: Saccharomyces cerevisiae; experiment: The compound was evaluated for mean zone diameter (inhibition) against yeast at the concentration of 500 ug/mL; procedure, shortened: as §5
[26] = tested on: Ophiostoma ulmi; experiment: The compound was evaluated for zone inhibition against Ceratocystis ulmi (MF4042) using disk diffusion assay; 12 slightly hazy
Procedure, shortened: (§6)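 Disk diffusion: 25 μL of 250 μg/mL drug in methanol on 6.2 mm paper disks, dried at room temperature, placed on seeded agar and rewet with 25 μL 10% aqueous Me₂SO. Zones were read after overnight incubation, ±1 mm. Media were unbuffered, pH ca. 4.5–5.6: potato dextrose agar for filamentous fungi, Sabouraud dextrose for yeasts, unless YNB (76 mM ammonium sulfate, sole nitrogen source) or YED is named. Zone edges were scored fuzzy, slightly hazy, hazy or very hazy.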

[27] = tested on: Trichoderma; experiment: The compound was evaluated for zone inhibition against Trichoderma sp (MF4064) using disk diffusion assay; 16 Fuzzy edges
Procedure, shortened: (§7)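 Filter-paper disks (6.2 mm) loaded with 25 μL of a 250 μg/mL methanol solution, dried at room temperature, laid on seeded agar and rewet with 25 μL 10% aqueous Me₂SO. Media were unbuffered, pH ca. 4.5–5.6: potato dextrose agar for filamentous fungi, sabouraud dextrose agar for yeasts, unless noted. Inhibition zone diameter read after overnight incubation, ±1 mm. Zone edges scored fuzzy, slightly hazy, hazy or very hazy.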

[28] = tested on: Saccharomyces cerevisiae; experiment: The compound was evaluated for zone inhibition against Saccharomyces cerevisiae MY410 using disk diffusion assay; procedure, shortened: as §7
[29] = tested on: Rhizomucor miehei; experiment: The compound was evaluated for zone inhibition against Rhizomucor miehei (MF4784) using disk diffusion assay; 9 hazy; procedure, shortened: as §7
[30] = tested on: Kluyveromyces marxianus; experiment: The compound was evaluated for zone inhibition against Candida pseudotropicalis MY1100 using disk diffusion assay; 19 slightly hazy; procedure, shortened: as §6
[31] = tested on: Ustilago maydis; experiment: The compound was evaluated for zone inhibition against Ustilago zeae (MF1996) using disk diffusion assay; 14 slightly hazy; procedure, shortened: as §7
[32] = tested on: Saccharomyces cerevisiae; experiment: as §4; procedure, shortened: as §5
[33] = tested on: Naganishia albida; experiment: The compound was evaluated for zone inhibition against Cryptococcus albidus MY1070 using disk diffusion assay; 9 very hazy; procedure, shortened: as §6
[34] = tested on: Papiliotrema laurentii; experiment: The compound was evaluated for zone inhibition against Cryptococcus laurentii MY1073 using disk diffusion assay; procedure, shortened: as §6
[35] = tested on: Nakaseomyces glabratus; experiment: The compound was evaluated for zone inhibition against Torulopsis glabrata MY1062 using disk diffusion assay; 7 very hazy; procedure, shortened: as §7
[36] = tested on: Penicillium; experiment: The compound was evaluated for zone inhibition against Penicillium sp (MF5020) using disk diffusion assay; 15 Fuzzy edges; procedure, shortened: as §7
[37] = tested on: Fusarium oxysporum; experiment: The compound was evaluated for zone inhibition against Fusarium oxysporum (MF4014) using disk diffusion assay; 15 Fuzzy edges; procedure, shortened: as §7
[38] = tested on: Papiliotrema laurentii; experiment: The compound was evaluated for zone inhibition against Cryptococcus laurentii MY1077 using disk diffusion assay; 9 hazy; procedure, shortened: as §7
[39] = tested on: Penicillium; experiment: The compound was evaluated for zone inhibition against Penicillium sp (MF5014) using disk diffusion assay; 17 slightly hazy; procedure, shortened: as §7
[40] = tested on: Phoma; experiment: The compound was evaluated for zone inhibition against Phoma sp (MF4332) using disk diffusion assay; 13 slightly hazy; procedure, shortened: as §7
[41] = tested on: Penicillium; experiment: The compound was evaluated for zone inhibition against Penicillium sp (MF5016) using disk diffusion assay; 18 Fuzzy edges; procedure, shortened: as §7
[42] = tested on: Cephalosporium; experiment: The compound was evaluated for zone inhibition against Cephalosporium sp (MF4641) using disk diffusion assay; 12 slightly hazy; procedure, shortened: as §6
[43] = tested on: Cercospora beticola; experiment: The compound was evaluated for zone inhibition against Cercospora beticola (MF4608) using disk diffusion assay; 8 hazy; procedure, shortened: as §6
[44] = tested on: Saccharomyces cerevisiae; experiment: The compound was evaluated for mean zone diameter (inhibition) against yeast at the concentration of 62.5 ug/mL; procedure, shortened: as §3
[45] = tested on: Papiliotrema laurentii; experiment: The compound was evaluated for zone inhibition against Cryptococcus laurentii MY1074 using disk diffusion assay; 7 very hazy; procedure, shortened: as §7
[46] = tested on: Trichoderma viride; experiment: The compound was evaluated for zone inhibition against Trichoderma lignorum (MF3560) using disk diffusion assay; 13 Fuzzy edges; procedure, shortened: as §7
[47] = tested on: Kluyveromyces marxianus; experiment: The compound was evaluated for zone inhibition against Kluyveromyces fragilis MY1113 using disk diffusion assay; 15 slightly hazy; procedure, shortened: as §7
[48] = tested on: Saccharomyces cerevisiae; experiment: The compound was evaluated for zone inhibition against Saccharomyces cerevisiae YED MY34 using disk diffusion assay; 8 slightly hazy; procedure, shortened: as §7

CC(=O)N1CCN(c2ccc(OCC3COC(Cn4ccnc4)(c4ccc(Cl)cc4Cl)O3)cc2)CC1 (configuration not stated) [KETOCONAZOLE]
MIC [1]: 0.5 mg/L (≈ 0.941 µM)
MIC [2]: 1 mg/L (≈ 1.88 µM)
MIC [3]: 0.5 mg/L (≈ 0.941 µM)
Inhibition zone [4]: 23.3 mm
MIC [5]: 1 mg/L (≈ 1.88 µM)
MIC [6]: 0.5 mg/L (≈ 0.941 µM)
MIC [7]: 4 mg/L (≈ 7.53 µM)
MIC [8]: 0.5 mg/L (≈ 0.941 µM)
Inhibition zone [9]: 27.2 mm
MIC [10]: 1 mg/L (≈ 1.88 µM)
MIC [11]: 1 mg/L (≈ 1.88 µM)
Inhibition zone [12]: 20.6 mm
MIC [13]: > 128 mg/L
MIC [14]: 0.5 mg/L (≈ 0.941 µM)
MIC [15]: 0.5 mg/L (≈ 0.941 µM)
MIC [16]: 0.25 mg/L (≈ 0.47 µM)
MIC [17]: 1 mg/L (≈ 1.88 µM)
MIC [18]: 1 mg/L (≈ 1.88 µM)
MIC [19]: 2 mg/L (≈ 3.76 µM)
MIC [20]: 0.5 mg/L (≈ 0.941 µM)
MIC [21]: 0.5 mg/L (≈ 0.941 µM)
MIC [22]: 0.5 mg/L (≈ 0.941 µM)
MIC [23]: 1 mg/L (≈ 1.88 µM)
MIC [24]: 1 mg/L (≈ 1.88 µM)
Inhibition zone [25]: 24.8 mm

CCCCCCCCCCCCN1CCOCC1
Inhibition zone [26]: 17 mm
MIC [1]: 32 mg/L (≈ 125 µM)
Inhibition zone [27]: 16 mm
Inhibition zone [28]: 0 mm
MIC [2]: 32 mg/L (≈ 125 µM)
MIC [3]: 32 mg/L (≈ 125 µM)
Inhibition zone [29]: 9 mm
Inhibition zone [30]: 19 mm
Inhibition zone [4]: 11.4 mm
Inhibition zone [31]: 14 mm
MIC [5]: 32 mg/L (≈ 125 µM)
MIC [6]: 32 mg/L (≈ 125 µM)
Inhibition zone [32]: 19 mm
MIC [7]: 64 mg/L (≈ 251 µM)
MIC [8]: 32 mg/L (≈ 125 µM)
Inhibition zone [33]: 9 mm
MIC [10]: 64 mg/L (≈ 251 µM)
Inhibition zone [34]: 0 mm
MIC [11]: 64 mg/L (≈ 251 µM)
Inhibition zone [12]: 10.2 mm
Inhibition zone [35]: 7 mm
Inhibition zone [36]: 15 mm
Inhibition zone [37]: 15 mm
Inhibition zone [38]: 9 mm
MIC [13]: 16 mg/L (≈ 62.6 µM)
Inhibition zone [39]: 17 mm
MIC [14]: 32 mg/L (≈ 125 µM)
MIC [15]: 32 mg/L (≈ 125 µM)
MIC [16]: 16 mg/L (≈ 62.6 µM)
MIC [17]: 64 mg/L (≈ 251 µM)
Inhibition zone [40]: 13 mm
MIC [18]: 64 mg/L (≈ 251 µM)
MIC [19]: 16 mg/L (≈ 62.6 µM)
Inhibition zone [41]: 18 mm
MIC [20]: 32 mg/L (≈ 125 µM)
MIC [21]: 32 mg/L (≈ 125 µM)
Inhibition zone [42]: 12 mm
MIC [22]: 32 mg/L (≈ 125 µM)
Inhibition zone [43]: 8 mm
MIC [23]: 32 mg/L (≈ 125 µM)
Inhibition zone [44]: 8.6 mm
MIC [24]: 32 mg/L (≈ 125 µM)
Inhibition zone [45]: 7 mm
Inhibition zone [46]: 13 mm
Inhibition zone [47]: 15 mm
Inhibition zone [25]: 12.8 mm
Inhibition zone [48]: 8 mm
